Assay results reported in ChEMBL document CHEMBL5107952, “Synthesis of low-molecular weight fucoidan derivatives and their binding abilities to SARS-CoV-2 spike proteins” (RSC Med Chem, 2021).
pIC50, pKi: −log10 of the molar value.

Columns and labels:
Type in all cases: cell-based, Severe acute respiratory syndrome coronavirus 2
[1] = (§1) Competitive inhibition of biotinylated heparin binding to His-tagged SARS-COV-2 B.1.1.7 variant recombinant spike glycoprotein del69-70/del144/N501Y/A570D/D614G/P681H/T716I/S982A/D1118H mutant expressed in Expi293F cells incubated for 120 sec by biolayer interferometry streptavidin sensor based assay
Method in brief: (§2)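 Same heparin-competition BLI format with variant S proteins (B.1.1.7, B.1.351, P.1). Biotinylated heparin sat on streptavidin sensors, and S protein (1 μM) was in TBS (20 mM Tris, pH 7.4, 0.02% BSA). Bound (%) was read from the BLI signal. IC50 was fitted and converted to Ki via Cheng–Prusoff.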

[2] = (§3) Competitive inhibition of biotinylated heparin binding to His-tagged SARS-COV-2 P.1 variant recombinant spike glycoprotein L18F/T20N/P26S/D138Y/R190S/K417T/E484K/N501Y/H655Y/T1027I mutant expressed in Expi293F cells assessed as inhibition constant incubated for 300 sec by biolayer interferometry streptavidin sensor based assay; method in brief: as §2
[3] = as §3, with “B.1.351” for “P.1”, “D80A/D215G/K417N/E484K/N501Y/D614G/A701V” for “L18F/T20N/P26S/D138Y/R190S/K417T/E484K/N501Y/H655Y/T1027I”, “120” for “300”; method in brief: as §2
[4] = Competitive inhibition of biotinylated heparin binding to His-tagged SARS-COV-2 B.1.351 variant recombinant spike glycoprotein D80A/D215G/K417N/E484K/N501Y/D614G/A701V mutant expressed in Expi293F cells incubated for 120 sec by biolayer interferometry streptavidin sensor based assay; method in brief: as §2
[5] = Competitive inhibition of biotinylated heparin binding to His-tagged SARS-COV-2 P.1 variant recombinant spike glycoprotein L18F/T20N/P26S/D138Y/R190S/K417T/E484K/N501Y/H655Y/T1027I mutant expressed in Expi293F cells incubated for 300 sec by biolayer interferometry streptavidin sensor based assay; method in brief: as §2
[6] = as §1, with “cells assessed as inhibition constant” for “cells”; method in brief: as §2

With CCCCCCCCO[C@H]1O[C@@H](C)[C@@H](O[C@@H]2O[C@@H](C)[C@@H](O[C@@H]3O[C@@H](C)[C@@H](O[C@@H]4O[C@@H](C)[C@@H](OS(=O)(=O)O)[C@@H](OS(=O)(=O)O)[C@@H]4OS(=O)(=O)O)[C@@H](OS(=O)(=O)O)[C@@H]3OS(=O)(=O)O)[C@@H](OS(=O)(=O)O)[C@@H]2OS(=O)(=O)O)[C@@H](OS(=O)(=O)O)[C@@H]1OS(=O)(=O)O as the compound, how does the pIC50 [1] read?
Its pIC50 is 4.46.

What about the pKi [2] of the same compound?
Its pKi is 5.16.

And the pKi [3]?
Its pKi is 5.18.

What about the pIC50 [4] of the same compound?
The pIC50 was 4.07.

And the pIC50 [5]?
Its pIC50 is 4.18.

And the pKi [6]?
The pKi was 5.00.
